The text below walks through data of paper PMC11261338 (RSC Advances, 2024).

Data set [1] relates to myoblast cells (C2C12). The experiment in a line: MTT cell viability of normal myoblast cells at a single concentration. The data set is classed as cell-based, human. As to conditions: DHPM 10 μM, 48 hours. The method in brief:
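C2C12 myoblasts were grown in DMEM with 10% FBS, amphotericin B and gentamicin at 37 °C, 5% CO2, and seeded at 5000 cells/well for 12 h. Test compound was applied at 10 μM for 48 h. Cells were washed with PBS, given 0.5 mg mL−1 MTT in PBS for 90 min at 37 °C, and the formazan was dissolved in DMSO with 30 min agitation in the dark. A570 was read, in triplicate.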

In data set [2] the test system is myoblast cells (C2C12). Kind of data set: MTT assay, IC50 against myoblast cells. As to conditions: C2C12, 48 h, read-out: IC50 (μM) C2C12. The data set is classed as cell-based. The method in brief:
(§1)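 Cells kept at 37 °C, 5% CO2: AGS in RPMI-1640 and C2C12 in DMEM, each with 10% FBS, 0.25 μg mL−1 amphotericin B and 25 μg mL−1 gentamicin. 5000 cells/well were seeded for 12 h, then given test compound at 1000, 100, 10, 1 and 0.1 μM for 48 h. Untreated cells served as controls.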
(Formazan colour is commonly taken as a measure of viable cells.)

In data set [3] the test system is AGS (gastric adenocarcinoma) cells. The experiment in a line: MTT assay, IC50 against gastric cancer cells. It is filed as cell-based. As to conditions: 48 h, read-out: IC50 (μM) AGS. The method in brief: as §1
Data set [4] has as its system MCF-7 (mammary carcinoma) cells. Kind of data set: MTT assay, IC50 against breast cancer cells. The data set is classed as cell-based. As to conditions: Homo sapiens, MCF7, 48 h, read-out: IC50 (μM) MCF-7. The method in brief: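 MCF-7 cells grown in DMEM with human insulin (10 μg mL−1), 10% FBS, amphotericin B and gentamicin at 37 °C, 5% CO2. Seeded at 5000 cells per well for 12 h, then exposed 48 h to the test compound at 0.1, 1, 10, 100 and 1000 μM, with untreated controls. PBS wash, 0.5 mg mL−1 MTT for 90 min at 37 °C, DMSO solubilisation, A570.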

What is called IC50 is the concentration at which inhibition is half-maximal. Regarding `CCCCCCCC/C=C\CCCCCCCCOC(=O)C1=C(C)NC(=O)NC1c1cccc(O)c1` (stereo not shown) [10c, (Z)-Octadec-9-enyl 4-(3-hydroxyphenyl)-6-methyl-2-oxo-1,2,3,4-tetrahydropyrimidine-5-carboxylate], the “viability (%) of myoblast cells (C2C12)” value in the data set on myoblast cells (C2C12) [1] was ~70%. Moreover, the IC50 in the data set on myoblast cells (C2C12) [2] was determined as 18.4 ± 10.5 µM; in data set [3], 12.1 ± 0.4 µM; in data set [4] it was 2.3 ± 0.4 µM.
On to `CCCCCCCC/C=C\CCCCCCCCOC(=O)C1=C(C)NC(=S)NC1c1ccccc1O` (stereo not shown) [11b, (Z)-Octadec-9-enyl 4-(2-hydroxyphenyl)-6-methyl-2-thioxo-1,2,3,4-tetrahydropyrimidine-5-carboxylate], for which the IC50 was found to be 88.5 ± 6.4 µM with myoblast cells (C2C12) [2], 20.2 ± 2.1 µM in data set [3] and 10.1 ± 1.3 µM in data set [4].
For `CCCCCCCC/C=C\CCCCCCCCOC(=O)C1=C(C)NC(=S)NC1c1cccc(O)c1` (stereo not shown) [11c, (Z)-Octadec-9-enyl 4-(3-hydroxyphenyl)-6-methyl-2-thioxo-1,2,3,4-tetrahydropyrimidine-5-carboxylate] the same measures were 446 ± 84.2 µM, 125 ± 6.2 µM and 28.4 ± 7 µM.
Consider `CCCCCCCC/C=C\CCCCCCCCOC(=O)C1=C(C)NC(=S)NC1c1cccc(Cl)c1` (stereo not shown) [11f, (Z)-Octadec-9-enyl 4-(3-chlorophenyl)-6-methyl-2-thioxo-1,2,3,4-tetrahydropyrimidine-5-carboxylate], for which the values for the IC50 (in the data set on myoblast cells (C2C12) [2]; in data set [3]; in data set [4]) were 307 ± 143 µM, 146 ± 25.9 µM and 8.8 ± 8.3 µM, respectively.
For `CCCCCCCC/C=C\CCCCCCCCOC(=O)C1=C(C)NC(=S)NC1c1ccc(C)cc1` (stereo not shown) [11h, (Z)-Octadec-9-enyl 6-methyl-2-thioxo-4-(p-tolyl)-1,2,3,4-tetrahydropyrimidine-5-carboxylate], in that order: 362 ± 12.6 µM, 126 ± 4.6 µM and 39.2 ± 4.9 µM.
For `CCCCCCCC/C=C\CCCCCCCCOC(=O)C1=C(C)NC(=S)NC1c1ccc(OC)cc1` (stereo not shown) [11i, (Z)-Octadec-9-enyl 4-(4-methoxyphenyl)-6-methyl-2-thioxo-1,2,3,4-tetrahydropyrimidine-5-carboxylate], in that order: 166 ± 8.9 µM, 101.8 ± 0.6 µM and 16.4 ± 2.7 µM.
On to `CCOC(=O)C1=C(C)NC(=S)NC1c1cccc(O)c1` (stereo not shown) [Monastrol, reference compound], for which the 50% inhibitory concentration (IC50) was determined as 35.5 ± 6.4 µM in the data set on myoblast cells (C2C12) [2], 40 ± 6.2 µM in data set [3] and 25.6 ± 7.3 µM in data set [4].
